Assay results reported in ChEMBL document CHEMBL5030567, “Macrocyclic Inhibitors of HGF-Activating Serine Proteases Overcome Resistance to Receptor Tyrosine Kinase Inhibitors and Block Lung Cancer Progression” (J Med Chem, 2021).
Calls of active or inactive are those of the source. No cut-off for these calls is given here.

Key:
[1] = biological target: T1, Hepatocyte growth factor activator serine protease (Homo sapiens, UniProt Q04756); assay: Inhibition of recombinant human HGFA serine protease domain using Boc-QLR-AMC as substrate preincubated for 30 mins followed by substrate addition by fluorescence based assay
T1 sequence (Q04756 whole entry): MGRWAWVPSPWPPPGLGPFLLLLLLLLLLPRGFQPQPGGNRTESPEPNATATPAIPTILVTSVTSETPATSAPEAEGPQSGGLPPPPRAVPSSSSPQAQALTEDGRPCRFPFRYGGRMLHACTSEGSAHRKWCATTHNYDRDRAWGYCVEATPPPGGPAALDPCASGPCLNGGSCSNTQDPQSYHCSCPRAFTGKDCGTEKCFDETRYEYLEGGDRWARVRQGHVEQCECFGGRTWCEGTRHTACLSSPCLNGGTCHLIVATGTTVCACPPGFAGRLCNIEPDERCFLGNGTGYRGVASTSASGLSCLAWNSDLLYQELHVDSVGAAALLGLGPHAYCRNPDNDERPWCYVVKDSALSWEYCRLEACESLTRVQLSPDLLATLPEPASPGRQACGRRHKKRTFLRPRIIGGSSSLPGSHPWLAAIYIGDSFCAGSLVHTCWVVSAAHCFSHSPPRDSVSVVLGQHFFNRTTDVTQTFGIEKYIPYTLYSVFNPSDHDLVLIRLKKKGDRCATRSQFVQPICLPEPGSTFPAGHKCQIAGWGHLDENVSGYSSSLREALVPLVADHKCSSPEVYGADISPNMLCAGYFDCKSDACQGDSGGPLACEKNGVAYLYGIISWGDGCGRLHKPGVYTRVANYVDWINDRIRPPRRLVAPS
In short: (§1)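 Inhibitor in 11-point serial dilution (0-20 µM final, 2% DMSO) pre-incubated 30 min at room temperature with enzyme in TNC buffer (25 mM Tris, 150 mM NaCl, 5 mM CaCl2, 0.01% Triton X-100, pH 8). […] Hepsin activated beforehand 24 h at 37°C. Fluorescence ex 380/em 460 nm kinetic; four-parameter fit of velocities; mean of three experiments.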

[2] = Stability in mouse plasma assessed as half life; type: ADME, cell-free
[3] = Stability in human plasma assessed as half life; type: ADME, cell-free
Prothrombin = Prothrombin (Homo sapiens, UniProt P00734); assay: Inhibition of recombinant thrombin (unknown origin) using D-Phe-Pip-Arg-pNA as substrate preincubated for 30 mins followed by substrate addition by chromogenic assay
[4] = biological target: T2, Suppressor of tumorigenicity 14 protein (Homo sapiens, UniProt Q9Y5Y6); assay: Inhibition of recombinant human N-terminal met-His6-tagged matriptase catalytic domain (Gly596 to Val855 residues) expressed in Escherichia coli using Boc-QAR-AMC as substrate preincubated for 30 mins followed by substrate addition by fluorescence based assay; in short: as §1
T2 sequence (Q9Y5Y6 whole entry): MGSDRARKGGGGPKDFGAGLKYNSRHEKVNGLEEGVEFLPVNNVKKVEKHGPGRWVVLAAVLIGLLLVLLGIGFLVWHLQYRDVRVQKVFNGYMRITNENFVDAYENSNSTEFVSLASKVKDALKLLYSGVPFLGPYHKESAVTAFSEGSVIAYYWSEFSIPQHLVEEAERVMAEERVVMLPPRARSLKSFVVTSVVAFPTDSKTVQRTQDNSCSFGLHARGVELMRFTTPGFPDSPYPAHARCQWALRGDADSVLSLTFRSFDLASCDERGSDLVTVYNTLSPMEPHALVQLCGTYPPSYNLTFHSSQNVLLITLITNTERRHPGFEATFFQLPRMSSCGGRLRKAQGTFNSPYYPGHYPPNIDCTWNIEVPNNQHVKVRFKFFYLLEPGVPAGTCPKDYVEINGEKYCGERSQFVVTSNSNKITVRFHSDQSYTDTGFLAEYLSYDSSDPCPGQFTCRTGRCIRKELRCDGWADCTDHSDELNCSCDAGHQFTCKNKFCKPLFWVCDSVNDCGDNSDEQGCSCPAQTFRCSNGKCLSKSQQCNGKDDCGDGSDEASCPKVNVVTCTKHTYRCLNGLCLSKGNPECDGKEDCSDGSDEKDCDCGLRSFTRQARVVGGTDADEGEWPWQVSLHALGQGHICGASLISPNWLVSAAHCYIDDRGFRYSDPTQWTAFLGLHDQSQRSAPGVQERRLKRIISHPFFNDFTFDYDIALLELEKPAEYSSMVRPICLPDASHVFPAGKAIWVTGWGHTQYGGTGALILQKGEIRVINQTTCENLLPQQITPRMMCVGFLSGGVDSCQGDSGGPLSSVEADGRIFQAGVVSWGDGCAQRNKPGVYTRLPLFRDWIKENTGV

[5] = Plasma protein binding in mouse assessed as unbound fraction; type: ADME, cell-free
NCI-H596 [6] = assay: Inhibition of pro-HGF stimulated cell growth in human H596 cells at 500 nM by ELISA; type: functional, cell-based
NCI-H596 [7] = assay: Antitumor activity against human NCI-H596 cells xenografted in hHGF knock in NSG mouse assessed as tumor growth inhibition at 40 mg/kg, po administered daily for 14 to 16 days; type: functional, organism-based; settings: time 14-16 day
In short: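 Female hHGF-KI NSG mice given 2 million H596 cells, or males given 0.5 million. Dosing started at tumor volume ~40 or ~350 mm3. Daily oral dosing at 40 mg/kg for 16 or 14 days. Tumor growth compared with control-treated mice by ANOVA with Dunnett's test, n=3-6 per group.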

NCI-H596 [8] = assay: Antitumor activity against human NCI-H596 cells xenografted in hHGF knock in NSG mouse assessed as tumor growth inhibition at 40 mg/kg, po administered daily for 25 days; type: functional, organism-based; settings: time 25.0 day
In short: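 Prevention design in female hHGF-KI NSG mice injected with ten million H596 cells. Oral dosing at 40 mg/kg daily began immediately after injection and ran for 25 days. Tumor growth tracked, n=3-5 per group, Dunnett's test versus control.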

EBC-1 = assay: Cytotoxicity against human EBC-1 cells assessed as reduction in cell viability preincubated with pro-HGF for 24 hrs followed by compound addition and measured after 48 hrs by CellTiter-Glo assay; type: functional, cell-based
NCI-H596 [9] = assay: Inhibition of pro-HGF stimulated cell growth in human H596 cells at […] by ELISA; type: functional, cell-based; settings: dose 33.3 µM
[10] = Half life in mouse plasma at 20 mg/kg, ip; type: ADME, organism-based; settings: for t1/2: in vivo, 20 mg/kg
Serine protease hepsin = Serine protease hepsin (Homo sapiens, UniProt P05981); assay: Inhibition of recombinant human C-terminal 10-His tagged hepsin (Arg45 to Leu417) expressed in mouse myeloma cells using Boc-QAR-AMC as substrate preincubated for 30 mins followed by substrate addition by fluorescence based assay; type: single protein; in short: as §1
Coagulation factor X = Coagulation factor X (Homo sapiens, UniProt P00742); assay: Inhibition of recombinant C-terminal 10His-tagged human coagulation factor 10a (Leu24 to Lys488 residues) expressed in baculovirus infected Sf9 insect cells using Bz-Ile-Glu-Gly-Arg-pNA as substrate preincubated for 30 mins followed by substrate addition by chromogenic assay
HCC827 = assay: Cytotoxicity against human HCC827 cells assessed as reduction in cell viability at 20 nM after 72 hrs in presence of pro-HGF by crystal violet staining based assay; type: functional
In short: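 HCC827 cells treated with gefitinib (20 nM) with or without pro-HGF (100 ng/ml) and with compound (0.1-1 µM). Viability by crystal violet staining after 72 h. Means±S.E.M., n=3-5; one-way ANOVA with Dunnett's test versus gefitinib plus pro-HGF.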

t1/2 [2]	t1/2 [3]	SMILES	further results
4.613 h	> 4.818 h	CC(=O)N[C@H]1CC(=O)NCCCC[C@@H](C(=O)N[C@@H](CCCNC(=N)N)C(=O)c2nc3ccccc3s2)NC(=O)[C@H](Cc2ccc(O)cc2)NC1=O	IC50 [1]: > 20 µM
> 4.818 h	> 4.818 h	CC(=O)N[C@H]1CC(=O)NCCCC[C@@H](C(=O)N[C@@H](CCCNC(=N)N)C(=O)c2nc3ccccc3s2)NC(=O)CNC1=O	
		Cn1cc(-c2ccc3nnc(C(F)(F)c4ccc5ncccc5c4)n3n2)cn1	inhibition (NCI-H596 [6]): Active; Activity (NCI-H596 [7]): Active; Activity (NCI-H596 [8]): Active; Activity (EBC-1): inactive
		N=C(N)Nc1ccc(C(=O)Oc2ccc3cc(C(=N)N)ccc3c2)cc1	inhibition (NCI-H596 [9]): Active
> 4.818 h	> 4.818 h	CC(=O)N[C@H]1CC(=O)NCCCC[C@@H](C(=O)N[C@@H](CCCNC(=N)N)C(=O)c2nc3ccccc3s2)NC(=O)[C@H](C(C)C)NC1=O	
> 4.818 h	> 4.818 h	CC(=O)N[C@H]1CC(=O)NCCCC[C@@H](C(=O)N[C@@H](CCCNC(=N)N)C(=O)c2nccs2)NC(=O)[C@H](CC(C)C)NC1=O	IC50 [1]: > 20 µM
4.57 h	> 4.82 h	CC(=O)N[C@H]1CCCCNC(=O)CC[C@@H](C(=O)N[C@@H](CCCNC(=N)N)C(=O)c2nc3ccccc3s2)NC(=O)[C@H](CC(C)C)NC1=O	IC50 (Prothrombin): > 20 µM; fraction unbound [5]: 0.184; t1/2 [10]: 0.71 h
4.353 h	3.602 h	CC(=O)N[C@H]1CC(=O)NCCCC[C@@H](C(=O)N[C@@H](CCCNC(=N)N)C(=O)c2nc3ccccc3s2)NC(=O)[C@H](C)NC1=O	IC50 (Coagulation factor X): > 20 µM
> 4.818 h	> 4.818 h	CC(=O)N[C@H]1CC(=O)NCCCC[C@@H](C(=O)N[C@@H](CCCNC(=N)N)C(=O)c2nc3ccccc3s2)NC(=O)[C@H](CC(N)=O)NC1=O	
2.6 h	2.52 h	CC(=O)N[C@H]1CCCCNC(=O)CC[C@@H](C(=O)N[C@@H](CCCNC(=N)N)C(=O)c2nc3ccccc3s2)NC(=O)[C@H](CCCNC(=N)N)NC1=O	IC50 (Prothrombin): > 20 µM; IC50 (Coagulation factor X): 0.155 µM; fraction unbound [5]: 0.259
		COc1cc2ncnc(Nc3ccc(F)c(Cl)c3)c2cc1OCCCN1CCOCC1	Activity (HCC827): inactive

SMILES	t1/2 [2]	t1/2 [3]	further results
CC(=O)N[C@H]1CCCCNC(=O)C[C@@H](C(=O)N[C@@H](CCCNC(=N)N)C(=O)c2nc3ccccc3s2)NC(=O)[C@H](CC(C)C)NC1=O	2.97 h	> 4.82 h	IC50 (Prothrombin): > 20 µM; IC50 [1]: > 20 µM; IC50 [4]: 0.02 µM; fraction unbound [5]: 0.853
CC(=O)N[C@H]1CC(=O)N(C)CCCC[C@@H](C(=O)N[C@@H](CCCNC(=N)N)C(=O)c2nc3ccccc3s2)NC(=O)[C@H](CC(C)C)NC1=O	> 4.82 h	> 4.82 h	IC50 [1]: 12 µM; half-life ([10]; plasma): 0.553 h
CC(=O)N[C@H]1CC(=O)NCCCC[C@@H](C(=O)N[C@@H](CCCNC(=N)N)C(=O)c2nc3ccccc3s2)NC(=O)[C@H]([C@@H](C)O)NC1=O	3.21 h	4.142 h	IC50 [1]: 11.8 µM; IC50 [4]: 0.0037 µM; IC50 (Serine protease hepsin): 0.0058 µM; IC50 (Coagulation factor X): 13.3 µM
CC(=O)N[C@H]1CC(=O)NCCCC[C@@H](C(=O)N[C@@H](CCCNC(=N)N)C(=O)c2nc3ccccc3s2)NC(=O)[C@H](Cc2ccccc2)NC1=O	> 4.818 h	> 4.818 h	IC50 (Serine protease hepsin): 0.017 µM; t1/2 [10]: 1.61 h
CC(=O)N[C@H]1CC(=O)NCCCC[C@@H](C(=O)N[C@@H](CCCNC(=N)N)C(=O)c2nc3ccccc3s2)NC(=O)[C@H](CCC(N)=O)NC1=O	> 4.818 h	> 4.818 h	IC50 (Coagulation factor X): > 20 µM
CSCC[C@@H]1NC(=O)[C@@H](NC(C)=O)CC(=O)NCCCC[C@@H](C(=O)N[C@@H](CCCNC(=N)N)C(=O)c2nc3ccccc3s2)NC1=O	> 4.818 h	> 4.818 h	
